The subject of series [1] is CYP3A4. Particulars: healthy volunteers; ref Gupta et al. [2012]; cited from earlier work.
A short description of series [2]: Plasma midazolam pharmacokinetics after 2 mg oral doses on day 1 and day 16. The conditions noted are these: for AUC(0-t) / AUC(0-inf) / Cmax / half-life: human, plasma; for AUC(0-inf): AUCinf; for half-life: t1/2, Group B (midazolam alone).
The nature of series [3]: Safety: adverse event reports and clinical laboratory assessments. Type of series: in vivo, human. Put shortly: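 Open-label parallel-group study in postmenopausal women with osteoporosis, randomised 2:1. […] Group B received midazolam only. Adverse events recorded at any time through day 47 follow-up. Clinical laboratory tests at screening (21 days pre-treatment) and day 17. All treated subjects analysed.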

For series [4] the following is noted: 2 mg oral midazolam dose; sample collection at 0.25 h; ref Winter et al. [2013]; cited from earlier work.
The conditions of series [5]: 60 mg SC dose; ref Bekker et al. [2004]; cited from earlier work.
The nature of series [6]: Serum denosumab concentration by validated ELISA. Type of series: in vivo, human. Particulars: day 16 (14 days after a 60 mg SC dose); Group A.
The test system of series [7] is CYP3A4. The series is classed as in vivo, human. Particulars: single 60 mg SC dose of denosumab; postmenopausal women with osteoporosis.
Another series concerns RANKL. Put plainly: Serum C-telopeptide. Particulars: Group A; denosumab 60 mg SC on day 2. Type of series: in vivo, human.
Setting [8] is: Group A (midazolam + denosumab), N = 17.
[9] abbreviates: Group B (midazolam alone), period effect, n = 8.
Setting [10] is: po, 2 mg, Group B (midazolam alone), day 1, 2 mg oral, mean (SD), N = 8.
[11] abbreviates: po, 2 mg, Group B (midazolam alone), day 16, 2 mg oral, mean (SD), N = 8.

Broadly, the AUC(0-t) is exposure summed from dosing to a finite time, without extrapolation to infinity. The term AUC(0-inf) denotes total exposure, with the tail of the curve extrapolated. Read a high AUC(0-inf) as high exposure. By Cmax is commonly meant the highest concentration seen after dosing. What is called half-life is the time in which the quantity being followed falls by half.

As to `C[C@@H]1CCN(C(=O)CC#N)C[C@@H]1N(C)c1ncnc2[nH]ccc12` [tofacitinib], in the series with CYP3A4 [1], the “effects on CYP3A4 activity (midazolam pharmacokinetics)” value is “lack of effects”.

Take `Cc1ncc2n1-c1ccc(Cl)cc1C(c1ccccc1F)=NC2` [midazolam]: the “AUC0–inf, ratio of day 16/day 1, LS mean” value in series [2] (setting [8]) came to 1.02. Besides, in series [2] (setting [8]), the “AUC0–t, ratio of day 16/day 1, LS mean” value worked out at 1.02. Besides, in series [2] (setting [8]), the “Cmax, ratio of day 16/day 1, LS mean” value is 1.04. Besides, the AUCinf in series [2] (Group A, day 1, midazolam 2 mg oral, mean (SD), N = 17) is 35.6 (16.4) ng·h/mL. Also, the Tmax in series [2] (Group B (midazolam alone), day 16, 2 mg oral, median (range), N = 8) is 0.5 (0.5–1.0) hr. Moreover, in series [2] (setting [9]), the “AUC0–inf, point estimate for the ratio of the least square means (day 16/day 1)” value is listed as 0.98. For the same compound, in series [2] (setting [9]), the “AUC0–t, point estimate for the ratio of the least square means (day 16/day 1)” value is 0.98. Further, in series [2] (Group B (midazolam alone), period effect, n = 8, 90% CI 0.82 to 1.33), the “Cmax, point estimate for the ratio of the least square means (day 16/day 1)” value is listed as 1.05. The AUC(0-t) in series [2] (oral) turned out to be 31 ng·h/mL; in series [2] (po, 2 mg) it was 30.4 ng·h/mL. Further, the values for the AUC(0-inf) in series [2] (setting [10]) and in series [2] (setting [11]) were 31 ng·h/mL and 29.3 ng·h/mL, respectively. Moreover, the figures for the Cmax in series [2] (setting [10]) and in series [2] (setting [11]) were 11.3 ng/mL and 10.9 ng/mL, respectively. In addition, the half-life in series [2] (po, 2 mg, day 1, 2 mg oral, mean (SD), N = 8) was 6.2 h; in series [2] (po, 2 mg, day 16, 2 mg oral, mean (SD), N = 8), 6.22 h. Also, the somnolence incidence in series [3] (Group A, day 1 (prior to administration of denosumab), 7 of 19 subjects) was 37%; in series [3] (Group B, day 1, 2 of 8 subjects), 25%; in series [3] (day 16 (after the second midazolam dose)) it was “no subjects”; in series [3] (days 2 to 15), “no subjects”. The “changes in clinical laboratory values from baseline” value in series [3] (screening to day 17) is “unremarkable”. Also, the “deaths, withdrawal due to adverse events, serious adverse events” value in series [3] (whole study) is recorded as “No deaths, withdrawal due to adverse events, or serious adverse events”. The “mean Cmax” value in series [4] is on record as 11.9 ng/mL.

For “denosumab: fully human monoclonal immunoglobulin G2 (IgG2) that binds to and neutralizes RANKL activity”, the “time by which maximal pharmacodynamic effects are observed” value in series [5] is listed as not above 1 week. In addition, the “serum denosumab concentration, mean (SD)” value in series [6] is given as 5790 (1800) ng/mL. Moreover, the “effect on CYP3A4 activity (based on midazolam pharmacokinetics)” value in the series on CYP3A4 [7] is given as “no effect”. The “sCTX concentrations on day 16 lower than those on day 2, on average” value in the series on RANKL is approximately 81%.

These data come from article PMC4184705 (Pharmacology Research & Perspectives, 2014).
